In assay [1] the target is T1, Transient receptor potential cation channel subfamily V member 1 (Homo sapiens, UniProt Q8NER1). The assay can be described thus: Agonist activity at recombinant human TRPV1 expressed in CHO cells assessed as increase in calcium uptake incubated for 5 mins in presence of 45Ca2+ and capsaicin by liquid scintillation counter. The class given is cell-based.
The next assay concerns the target Mu-type opioid receptor (Homo sapiens, UniProt P35372). The assay can be described thus: Displacement of [3H]-DAMGO from full length human MOR expressed in chem5 cells incubated for 60 mins by liquid scintillation counter. The class given is cell-based. Background: In a radioligand displacement assay an active substance lowers the binding of a labelled ligand.
In assay [2] the target is T1, Transient receptor potential cation channel subfamily V member 1. The assay can be described thus: Displacement of [3H]RTX from recombinant human TRPV1 expressed in CHO cells incubated for 60 mins by liquid scintillation counter. Format: cell-based. In short, it runs like this: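 Pellets from human TRPV1 CHO cells (Tet-Off, induced 48 h) in DPBS with Ca2+/Mg2+ and BSA 0.25 mg/mL. Incubated with [3H]RTX 100 pM and varied competitor, 60 min at 37 °C. Nonspecific binding defined with unlabelled RTX 100 nM. Chilled, glycoprotein added, membranes pelleted by centrifugation, scintillation counted. Ki from Hill equation fit. Mean of ≥3 experiments.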

Assay [3] shares this target. The assay can be described thus: Antagonist activity at recombinant human TRPV1 expressed in CHO cells assessed as as inhibition of capsaicin-induced calcium uptake incubated for 5 mins in presence of 45Ca2+ by liquid scintillation counter. The class given is cell-based. An outline of the steps:
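CHO cells stably expressing human TRPV1 (Tet-Off) induced 48 h in tetracycline-free medium. Uptake run in DMEM with BSA 0.25 mg/mL and 45Ca2+ 37 kBq/mL, with capsaicin 30 nM plus increasing test concentrations, 5 min at 37 °C. Cells washed, lysed in RIPA, counted. Four wells per point, Hill fit. ID50 converted to Ki by Cheng-Prusoff. Mean of ≥3 experiments.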

Assay [4] deals with Mus musculus. The assay can be described thus: Antinociceptive activity in ICR mouse assessed as reduction in paw licking time at 30 mg/kg, ip pretreated with 10 mg/kg, ip mu opioid receptor antagonist, naloxone 15 mins prior to compound treatment and 30 mins later treated with formalin and measured after 20 to 30 mins by formalin test relative to control. Format: functional. In short, it runs like this:
(§1)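 Male ICR mice, 20-25 g, 3-4 per group. Naloxone 10 mg/kg i.p. given 15 min before test article or vehicle i.p. Formalin paw test 30 min later: 20 μL of 2% formalin into right hindpaw. Licking scored at 0-5 min and 20-30 min and compared with vehicle. Mean ± SEM.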

In assay [5] the test system is Mus musculus. The assay can be described thus: Antinociceptive activity in ip dosed ICR mouse assessed as reduction in pain response of paw licking and biting pretreated for 30 mins followed by formalin treatment and measures after 20 to 30 mins by formalin test. The class given is functional. In short, it runs like this: (§2)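 Male ICR mice, 20-25 g, 6-8 per group. Compound i.p. 30 min before 20 μL of 2% formalin in 0.9% saline into dorsal right hindpaw. Licking and biting time summed per 5 min block over 30 min. Early phase 0-5 min, late phase 20-30 min. ED50 derived from dose-response.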

Assay [6] deals with Mus musculus. The assay can be described thus: Antinociceptive activity in ICR mouse assessed as reduction in paw licking time at 30 mg/kg, ip pretreated for 30 mins followed by formalin treatment and measures after 20 to 30 mins by formalin test relative to control. Format: functional. An outline of the steps: (§3)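 Male ICR mice, 20-25 g. Compound i.p. 30 min before 20 μL of 2% formalin in 0.9% saline into dorsal right hindpaw. Licking time scored at 0-5 min (early) and 20-30 min (late) and expressed as % decrease versus vehicle. n = 3-4, mean ± SEM.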

Assay [7] relates to Mus musculus. The assay can be described thus: Antinociceptive activity in ICR mouse assessed as reduction in paw licking time at 30 mg/kg, ip pretreated for 30 mins followed by formalin treatment and measures after 0 to 5 mins by formalin test relative to control. Format: functional. In short, it runs like this:
as §3

Assay [8] deals with Mus musculus. The assay can be described thus: Antinociceptive activity in ICR mouse assessed as reduction in paw licking time at 30 mg/kg, ip pretreated with 10 mg/kg, ip mu opioid receptor antagonist, naloxone 15 mins prior to compound treatment and 30 mins later treated with formalin and measured after 0 to 5 mins by formalin test relative to control. The class given is functional. In short, it runs like this:
as §1

Assay [9] relates to Mus musculus. Nature of the assay: Antinociceptive activity in ip dosed ICR mouse assessed as reduction in capsaicin-induced paw licking pretreated for 30 mins followed by capsaicin treatment and measured for 5 mins. The class given is functional, organism-based. In short, it runs like this:
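Male ICR mice, 20-25 g, in groups of 3-4. Compound or vehicle given i.p. 30 min before intraplantar capsaicin (3 μg/paw in 10 μl) into the right hind paw. Time spent licking the injected paw is recorded over 5 min. Results are given as mean ± SEM and compared with vehicle.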

Assay [10] relates to Mus musculus. Nature of the assay: Antinociceptive activity in ICR mouse assessed as reduction in capsaicin-induced paw licking at 40 mg/kg, ip pretreated for 30 mins followed by capsaicin treatment and measured for 5 mins relative to control. Format: functional. In short, it runs like this: (§4)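 Male ICR mice, 20-25 g, 3-4 per group. Pretreated i.p. with compound or vehicle 30 min before intraplantar capsaicin 3 μg/paw in 10 μL into right hind paw. Licking time recorded for 5 min and expressed as % inhibition versus vehicle. Mean ± SEM.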

Assay [11] deals with Mus musculus. Nature of the assay: Antinociceptive activity in ICR mouse assessed as reduction of pain behaviour at 40 mg/kg, ip pretreated for 30 mins followed by formalin treatment and measured after 20 to 30 mins by formalin test. The class given is functional, organism-based. An outline of the steps: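 Male ICR mice, 20-25 g, in groups of 6-8. Compound given i.p. 30 min before 20 μL of 2% formalin in 0.9% saline injected into the dorsal right hindpaw. Licking and biting time is summed in 5-min blocks over 30 min. Late phase is 20-30 min after injection.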

Assay [12] deals with Mus musculus. Nature of the assay: Antinociceptive activity in ICR mouse assessed as reduction in capsaicin-induced paw licking at 20 mg/kg, ip pretreated for 30 mins followed by capsaicin treatment and measured for 5 mins relative to control. Format: functional. In short, it runs like this:
as §4

Assay [13] concerns Mus musculus. The assay can be described thus: Antinociceptive activity in ip dosed ICR mouse assessed as reduction in pain response of paw licking and biting pretreated for 30 mins followed by formalin treatment and measures after 0 to 5 mins by formalin test. Format: functional. An outline of the steps: as §2

Structures are written as SMILES. Calls of active or inactive are those of the source. No cut-off for these calls is given here.

T1 sequence (Q8NER1 whole entry): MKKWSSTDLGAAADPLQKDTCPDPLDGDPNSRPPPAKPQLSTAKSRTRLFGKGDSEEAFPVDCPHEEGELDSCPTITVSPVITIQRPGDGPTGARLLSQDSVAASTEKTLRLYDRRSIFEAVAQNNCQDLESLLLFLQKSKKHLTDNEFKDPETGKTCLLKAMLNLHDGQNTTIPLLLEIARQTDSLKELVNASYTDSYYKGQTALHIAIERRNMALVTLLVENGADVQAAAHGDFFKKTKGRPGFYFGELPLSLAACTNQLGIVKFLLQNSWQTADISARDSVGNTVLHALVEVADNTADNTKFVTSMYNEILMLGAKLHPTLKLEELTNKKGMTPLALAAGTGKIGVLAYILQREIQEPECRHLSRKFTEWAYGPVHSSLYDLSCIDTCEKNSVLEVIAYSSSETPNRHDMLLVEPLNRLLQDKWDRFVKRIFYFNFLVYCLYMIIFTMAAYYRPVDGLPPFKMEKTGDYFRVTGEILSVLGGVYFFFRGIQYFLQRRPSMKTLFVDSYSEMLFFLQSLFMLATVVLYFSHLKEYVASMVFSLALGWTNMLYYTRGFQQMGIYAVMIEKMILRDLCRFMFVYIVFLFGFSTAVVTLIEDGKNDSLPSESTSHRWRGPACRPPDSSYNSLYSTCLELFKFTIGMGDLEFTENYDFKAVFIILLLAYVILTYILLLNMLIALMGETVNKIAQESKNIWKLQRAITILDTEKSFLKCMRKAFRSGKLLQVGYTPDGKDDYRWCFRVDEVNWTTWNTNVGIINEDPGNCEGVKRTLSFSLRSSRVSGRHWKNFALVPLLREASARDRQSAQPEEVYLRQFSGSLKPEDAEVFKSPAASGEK
Chain of Mu-type opioid receptor (P35372 whole entry): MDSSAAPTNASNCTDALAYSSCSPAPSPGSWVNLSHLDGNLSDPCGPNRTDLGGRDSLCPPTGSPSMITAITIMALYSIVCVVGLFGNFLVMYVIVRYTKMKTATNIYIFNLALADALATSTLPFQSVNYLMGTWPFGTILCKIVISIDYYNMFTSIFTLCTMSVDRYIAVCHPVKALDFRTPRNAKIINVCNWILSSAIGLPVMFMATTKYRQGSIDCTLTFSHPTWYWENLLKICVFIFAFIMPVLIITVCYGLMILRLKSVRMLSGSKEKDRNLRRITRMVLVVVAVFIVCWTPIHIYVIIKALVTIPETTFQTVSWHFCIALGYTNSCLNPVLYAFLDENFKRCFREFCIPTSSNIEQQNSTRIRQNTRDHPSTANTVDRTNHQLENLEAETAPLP

By EC50 is commonly meant the concentration needed to bring the measured effect to its halfway point. For orientation: Ki means a measure of affinity in units of concentration, obtained from inhibition or displacement. As for `CN(C)C1(Cc2ccccc2)CCN(c2cc(C(F)(F)F)ccc2CNC(=O)Nc2ccc(CO)c(F)c2)CC1`, the EC50 result in assay [1] (cho) is on record as “Not Active”. Besides, the results for the Ki (at Mu-type opioid receptor; in assay [2]) were 240 nM and 27.9 nM, respectively.

For `CN(C)C1(Cc2ccccc2)CCN(c2cc(C(F)(F)F)ccc2CNC(=O)Nc2ccc(CNS(N)(=O)=O)c(F)c2)CC1`, the EC50 result in [1] (cho) is “Not Active”. For the same compound, the Ki at Mu-type opioid receptor amounted to 72.4 nM; in assay [2], 15.3 nM.

With `CC(C(=O)NCc1ccc(C(F)(F)F)cc1N1CCC(Cc2ccccc2)(N(C)C)CC1)c1ccc(NS(C)(=O)=O)c(F)c1` (configuration not stated), the EC50 entry in [1] (cho) is “Not Active”. The Ki on Mu-type opioid receptor is 428 nM; in assay [2], 3.79 nM.

`CN(C)C1(Cc2ccccc2)CCN(c2cc(C(F)(F)F)ccc2CNC(=O)Nc2cccc3c(=O)[nH]ccc23)CC1`: the half-maximal effective concentration (EC50) in assay [1] (read-out: EC50) stood at 43.7 nM. For the same compound, the values for the Ki (at Mu-type opioid receptor; in [3]; in [2]) were 105 nM, “Not Active” and 111 nM, respectively.

As to `CN(C)C1(Cc2ccccc2)CCN(c2cc(C(F)(F)F)ccc2CNC(=O)Nc2ccc3cccnc3c2)CC1`, the EC50 result in [1] (cho) was “Not Active”. Also, the figures for the Ki (at Mu-type opioid receptor; in assay [2]) were 166 nM and 14.1 nM, respectively.

As to `CN(C)C1(Cc2ccccc2)CCN(c2cc(C(F)(F)F)ccc2CNC(=O)Nc2ccc3ccncc3c2)CC1`, in assay [1] (cho), the 50% effective concentration (EC50) result was “Not Active”. Moreover, the Ki turned out to be 177 nM on Mu-type opioid receptor and 7.33 nM in assay [2].

As to `CN(C)C1(Cc2ccccc2)CCN(c2cc(C(F)(F)F)ccc2CNC(=O)Nc2ccc3cnccc3c2)CC1`, in assay [1] (cho), the EC50 result is recorded as “Not Active”. For the same compound, the Ki amounted to 17 nM at Mu-type opioid receptor and 62 nM in assay [2].

Take `CN(C)C1(Cc2ccccc2)CCN(c2cc(C(F)(F)F)ccc2CNC(=O)Nc2cccc3[nH]c(=O)ccc23)CC1`: in assay [1] (cho), the 50% effective concentration (EC50) result was “Not Active”. Besides, the Ki at Mu-type opioid receptor came out at 240 nM; in [2], 1.67 nM.

For the compound `CC1CCN(c2nc(C(F)(F)F)ccc2CNC(=O)[C@@H](C)c2ccc(NS(C)(=O)=O)c(F)c2)CC1` (racemic), the EC50 result in assay [1] (cho) is given as “Not Active”. In addition, the Ki in assay [2] came to 7.9 nM.

For `CN(C)C1(Cc2ccccc2)CCN(c2cc(C(F)(F)F)ccc2CNC(=O)Nc2ccc(CNS(C)(=O)=O)c(F)c2)CC1`, the half-maximal effective concentration (EC50) entry in [1] (cho) is reported as “Not Active”. Besides, the Ki turned out to be 322 nM at Mu-type opioid receptor and 16.4 nM in assay [2].

`CN(C)C1(Cc2ccccc2)CCN(c2cc(C(F)(F)F)ccc2CNC(=O)NCc2ccc(NS(C)(=O)=O)c(F)c2)CC1`: in assay [1] (cho), the concentration giving a half-maximal response (EC50) entry was “Not Active”. Further, the results for the inhibition constant Ki (on Mu-type opioid receptor; in assay [2]) were 76.2 nM and 266 nM, respectively.

For `CN(C)C1(Cc2ccccc2)CCN(c2cc(C(F)(F)F)ccc2CNC(=O)Nc2cccc3cnccc23)CC1`, the EC50 entry in assay [1] (cho) was “Not Active”. In addition, the Ki is 507 nM on Mu-type opioid receptor and 0.67 nM in assay [2].

Consider `CN(C)C1(Cc2ccccc2)CCN(c2cc(C(F)(F)F)ccc2CNC(=O)Nc2cccc3ccncc23)CC1`, for which the EC50 result in [1] (cho) is “Not Active”. The Ki is 205 nM at Mu-type opioid receptor and 12.3 nM in assay [2].

For the compound `CN(C)C1(Cc2ccccc2)CCN(c2cc(C(F)(F)F)ccc2CNC(=O)Nc2ccc3c(c2)OCC3)CC1`, in [1] (cho), the 50% effective concentration (EC50) result is given as “Not Active”. In addition, the Ki at Mu-type opioid receptor came to 225 nM; in [2], 41.4 nM.

Turning to `CN(C)C1(Cc2ccccc2)CCN(c2cc(C(F)(F)F)ccc2CNC(=O)Nc2ccc(NS(C)(=O)=O)c(F)c2)CC1`, the EC50 entry in assay [1] (cho) is given as “Not Active”. The results for the Ki (on Mu-type opioid receptor; in assay [2]) were 368 nM and 1160 nM, respectively. Moreover, the inhibition result in [3] was “Active”.

In the case of `CN(C)C1(Cc2ccccc2)CCN(c2cc(C(F)(F)F)ccc2CNC(=O)Nc2cccc3ccc(O)cc23)CC1`, the EC50 entry in [1] (cho) is given as “Not Active”. Also, the Ki on Mu-type opioid receptor turned out to be 137 nM; in assay [2] it was 0.46 nM.

As a reminder, the ED50 is the midpoint of the dose-response relation. What is called inhibition in vivo is how much of the control response was suppressed. For `CN(C)C1(Cc2ccccc2)CCN(c2cc(C(F)(F)F)ccc2CNC(=O)Nc2cccc3ncccc23)CC1`, in assay [1] (cho), the EC50 entry was “Not Active”. Further, the figures for the “inhibition (INH)” value with Mus musculus [4] and in the assay on Mus musculus [8] were 47.9% and 5.7%, respectively. The Activity result in the assay with Mus musculus [5] and in the assay on Mus musculus [13] was “Dose-dependent effect” throughout. For the same compound, the values for the median effective dose (ED50) in the assay on Mus musculus [5] and in the assay on Mus musculus [13] were 10.5 mg/kg and 23.9 mg/kg, respectively. The figures for the inhibition in vivo at 30 mg/kg in the assay on Mus musculus [6] and with Mus musculus [7] were 90.2% and 52.5%, respectively. Besides, the Ki was found to be 29 nM at Mu-type opioid receptor and 10.8 nM in assay [2]. In addition, the inhibition entry in the assay on Mus musculus [9] is “Dose-dependent effect”. For the same compound, the inhibition in vivo at 40 mg/kg with Mus musculus [10] was determined as 89.6%. In the assay with Mus musculus [11], the inhibition result is “Active”. The inhibition in vivo at 20 mg/kg in the assay on Mus musculus [12] was determined as 64.8%.

Turning to `CN(C)C1(Cc2ccccc2)CCN(c2cc(C(F)(F)F)ccc2CNC(=O)Nc2cccc3c2CC(O)CC3)CC1` (configuration not stated), the concentration giving a half-maximal response (EC50) result in assay [1] (cho) is “Not Active”. Also, the inhibition constant Ki came out at 261 nM at Mu-type opioid receptor and 0.95 nM in [2].

(Values after ChEMBL document CHEMBL4406835, “Discovery of dual-acting opioid ligand and TRPV1 antagonists as novel therapeutic agents for pain” (Eur J Med Chem, 2019).)
